# An excerpt weighted towards active compounds, which were near 3.8% of everything screened.
# NPY-Y1 PAM-ag – human NPY-Y1 potentiation or agonism, primary screen. 220,000 compounds, 0.37% hits. P25929. AID 1304. activation, % at 3.6 µM. NPY-Y1 expressing cells, potentiator/agonist activation; in the data active = activation above about 33%, passing the limit was not always enough;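 note: cells stimulated with NPY at EC10 then isoproterenol at EC100; 0% = low agonist plus stimulus and 100% = saturating agonist plus stimulus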
# NPY-Y1 antag – antagonists of human neuropeptide Y receptor Y1; 200,000 compounds, 1% hits; inhibition, % at 3.6 µM; AID 1040; HEK293-CNG Y1 cells, membrane potential fluorescence; NPY at EC95, then isoproterenol;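 active = inhibition above the campaign mean inhibition of all tested compounds plus 3 SD, cut at about 20% in these data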;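 note: 0% = DMSO wells given NPY plus isoproterenol and 100% = isoproterenol alone without NPY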
#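 Material: Y1- and CNG-channel-expressing HEK293 cells / Probe or stimulus: NPY 25 nM then isoproterenol 1 µM plus Ro 20-1724 25 µM / Doses: 3.6 µM single dose, DMSO 0.4% / Schedule: compound incubation 1 h at room temperature, readout 45 min post-stimulation / Signal: membrane potential fluorescence / Benchmarks: isoproterenol-only wells as full block versus NPY-plus-isoproterenol wells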
# Insulin prom inh – TRM-6 insulin promoter activity inhibition; TRM-6 cells, insulin promoter-eGFP reporter, imaging; reporter expression induced with tamoxifen; inhibition, % at 2 µM; 130,000 compounds, 0.9% hits;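 active = inhibition above the mean plus 3 SD, with well images judged a real hit on visual review, cut at about 60% in these data, passing the limit was not always enough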
# NPY2 pot ag – human NPY-Y2 potentiation or agonism, primary screen; P49146; cells expressing NPY-Y2, potentiator/agonist read-out; activation, % at 3.6 µM; 220,000 compounds, 0.45% hits; AID 1359; in the data active = activation above about 27%;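 note: cells stimulated with NPY near EC25 plus isoproterenol at EC100; 0% = vehicle plus submaximal agonist and 100% = vehicle plus saturating agonist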
# Target sequence (P49146 whole entry, looked up): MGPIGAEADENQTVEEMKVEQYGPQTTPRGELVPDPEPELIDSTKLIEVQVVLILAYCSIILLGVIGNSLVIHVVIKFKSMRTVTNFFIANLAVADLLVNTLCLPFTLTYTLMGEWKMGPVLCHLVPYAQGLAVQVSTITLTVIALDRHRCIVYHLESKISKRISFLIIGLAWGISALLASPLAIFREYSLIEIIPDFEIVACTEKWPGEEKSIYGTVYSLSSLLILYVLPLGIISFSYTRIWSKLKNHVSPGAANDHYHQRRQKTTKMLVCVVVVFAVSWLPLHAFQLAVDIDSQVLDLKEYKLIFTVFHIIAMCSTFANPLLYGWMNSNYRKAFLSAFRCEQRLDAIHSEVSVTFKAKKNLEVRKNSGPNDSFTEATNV
# NPY-Y2 antag – antagonists of human neuropeptide Y receptor Y2 | 140,000 compounds, 0.99% hits | NPY-Y2 expressing cells, antagonist mode | P49146 | inhibition, % at 2.7 µM | AID 793; in the data active = inhibition above about 17%;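 note: 0% = vehicle with agonist challenge and 100% = reference antagonist with challenge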
# RAM inhibit – blocks the yeast RAM network; S. cerevisiae dse1pr::URA3 reporter, 5-FOA growth OD615, 2 d; analog-sensitive cbk1-as2 kinase mutant strain; inhibition, % at 50 µM; 190,000 compounds, 1.8% hits;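 active = inhibition above a set limit, 3 SD over mean compound inhibition, cut at about 8.4% in these data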;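 note: 0% = DMSO-only wells with no growth and 100% = 10 µM 1-NA-PP1 full growth; inhibition rescues growth on 5-FOA so higher OD means more RAM inhibition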
# The depositor's hits bear a star; . = no result given.
SMILES,NPY-Y1 PAM-ag,NPY-Y1 antag,Insulin prom inh,NPY2 pot ag,NPY-Y2 antag,RAM inhibit
CC(=O)c1ccc(NC(=S)NCCc2cccc(Cl)c2)cc1,7,-3,.,-13,.,2
Cc1oc(C(C)(C)C)cc1C(=O)Nc1cccc(/C=C/C(=O)O)c1,1,4,-23,0,2,8.4*
CCOC(=O)C(=O)c1cn(C2OCC(OC(C)=O)C(OC(C)=O)C2OC(C)=O)c2ccccc12 (centres undefined),0,-4,.,2,-1,2
COc1ccccc1/C=c1\sc2nc(-c3ccco3)nn2c1=O,1,1,7,0,0,1
COc1ccc2c3c(cccc13)NN=C2C,3,4,79*,-10,6,.
Cc1ccnc2nc(C(=O)OCC(=O)NCCc3ccccc3)nn12,11,1,73*,10,3,2
CCOc1ccc(C(=O)NC(=S)Nc2cccc(NC(=O)c3ccco3)c2)cc1[N+](=O)[O-],-17,0,.,2,1,8.8*
O=C(NC1CCCCC1)C1CCCN(S(=O)(=O)c2cnc[nH]2)C1 (centres undefined),8,3,.,11,0,1
COc1ccccc1OCCNC(=O)/C=C/c1ccc([N+](=O)[O-])cc1,-18,4,38,-10,4,4
CCn1c(=N)n(CC(O)COc2cccc(C)c2)c2ccccc21 (centres undefined),-43,20*,-153,-10,21*,2
O=C(CSc1cccc[n+]1[O-])c1cc(Cl)ccc1Cl,12,3,-92,-3,.,-1
O=C(Nc1ccn(Cc2ccc(Cl)cc2)n1)c1ccc2c(c1)OCO2,-6,6,77*,-8,5,1
Cc1ccc(-c2noc(CSc3nnc(Cc4ccccc4)n3-c3ccc(Cl)cc3)n2)cc1,-37,21*,0,-35,25*,8.5*
Cn1cc(Cl)c(C(=O)Nc2cnn(Cc3ccc(F)cc3)c2)n1,16,-4,17,15,1,1
O=C(Nc1ccccc1)C1=C[C@@H](c2ccc(Br)cc2)C[C@@H](OCc2ccc(CO)cc2)O1,16,10,.,20,.,9.4*
Cc1onc(-c2ccccc2)c1C(=O)Nc1ccc(S(=O)(=O)N2CCCC2)cc1,0,2,78*,-5,.,1
CCC(C)(C)NC(=O)C(c1cccn1C)N(C(=O)Cn1nnc2ccccc21)c1ccccc1OC (centres undefined),-12,2,-37,4,5,3
O=C(CSc1nnc2ccccn12)NCc1ccco1,19,4,71*,-8,.,0
CCSc1nnc(NC(=O)NC(CC)(C(F)(F)F)C(F)(F)F)s1,47*,1,.,23,0,3
Cc1ccc(C(=O)CSc2ncnc3sc4c(c23)CCC(C)C4)cc1 (centres undefined),-5,-2,8,-20,2,8.6*
CN(C)CCCOC(=O)c1sc2ccccc2c1Cl,-29,11,.,-9,.,1
COc1ccc(C=C(c2nc3ccccc3s2)c2nc3ccccc3s2)cc1O,-18,-6,-69,11,-3,9.2*
O=C(NCc1ccccc1)C1=C[C@@H](C2CC2)C[C@@H](OCc2ccc(CO)cc2)O1,-9,0,.,-5,.,0
C=CCc1ccccc1OCC(O)CN(C(C)C)C(C)C (centres undefined),103*,-18,.,97*,5,0
CCOC(=O)c1c(NC(=O)c2nn(C)cc2[N+](=O)[O-])sc(C)c1C,-8,1,-73,-5,.,2
O=C(Nc1cccnc1)c1ccc(NC(=O)c2ccco2)cc1,-35,4,16,-9,2,1
CN(C)CCNC(=O)Nc1ccc([N+](=O)[O-])cc1,9,-6,-47,10,.,0
Cc1cccc2sc(NC(=O)C3=NN(c4ccccc4)C(=O)CC3)nc12,12,-1,.,6,6,11*

# Bioassay records: PubChem, several laboratories
